Results as given in ChEMBL document CHEMBL1799922, “Synthesis and antimycobacterial activity of prodrugs of indeno[2,1-c]quinoline derivatives” (Eur J Med Chem, 2011).
≈ marks a conversion by molar mass, not a printed value.

Experiments:
[1] = Cytotoxicity against human U937 cells assessed as cell viability at 10 ug/ml after 72 hrs by MTT assay; type: cell-based, U-937; conditions: read-out: Activity
In short: (§1)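 U937 human monocytic cells plated at 1 × 10^5 cells/mL and allowed to adhere for 1 h at 37 °C in 5% CO2. Non-adherent cells were washed off with RPMI 1640. Adherent cells were exposed to compound in triplicate, with medium alone as the live control and 3% Tween 20 as the dead control. MTT (5 mg/mL in PBS) was then added for 3 h at 37 °C. Formazan was dissolved in 0.4 M HCl/isopropanol and absorbance read at 600 nm. Results are expressed as % cell viability.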

[2] = Stability of the compound in 10% aqueous ammonia buffer at pH 8 assessed as hydrolysis to 2-bromo-6-(1H-imidazol-1-yl)-7H-indeno[2,1-c]quinolin-7-one oxime at 1 mg at 37 degC by LC-MS analysis; type: physicochemical; design: scale not given: the % may be the effect or the level left
In short: (§2)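 Chemical hydrolysis: 1 mg prodrug dissolved in 1 mL of 10% aqueous ammonia in methanol (pH 8) and held in a thermostatted water bath at 37 °C, up to 24 h. Conversion to the parent oxime was followed by TLC and LC-MS. t1/2 is the time to 50% hydrolysis.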

[3] = Cytotoxicity against human U937 cells assessed as cell viability at 20 ug/ml after 72 hrs by MTT assay; type: cell-based, U-937; conditions: read-out: Activity; in short: as §1
[4] = Cytotoxicity against human U937 cells assessed as cell viability at 1.25 ug/ml after 72 hrs by MTT assay; type: cell-based, U-937; conditions: read-out: Activity; in short: as §1
[5] = Half life in 10% aqueous ammonia buffer at pH 8 assessed as hydrolysis to 2-bromo-6-(1H-imidazol-1-yl)-7H-indeno[2,1-c]quinolin-7-one oxime at 37 degC by LC-MS analysis; type: physicochemical; in short: as §2
[6] = test system: Mycobacterium tuberculosis; test: Antimicrobial activity against Mycobacterium tuberculosis H37Rv ATCC 27294 after 16 to 24 hrs by microplate alamar blue assay; type: functional
In short: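 M. tuberculosis H37Rv inoculum 2×10^5 cfu/mL (100 µL) added to twofold dilutions in Middlebrook 7H12 medium; final test range 128 µM to 0.5 µM from 12.8 mM DMSO stocks. Incubated 37 °C; day 7 Tween 80 plus Alamar Blue added, further 16-24 h at 37 °C. Fluorescence ex 530/em 590 nm; MIC = lowest concentration giving >90% fluorescence reduction versus replicate bacteria-only controls. Rifampin, isoniazid controls.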

[7] = Half life in human blood serum by LC-MS analysis; type: ADME, cell-free, Plasma
In short: (§3)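 Enzymatic hydrolysis: 1 mg prodrug dissolved in 1 mL ethanol, then 200 µL preheated human blood serum diluted to 80% with 0.16 M phosphate buffer (pH 7.4) was added. Samples were kept at 37 °C (24 h) and centrifuged 10 min at 10,000 rpm. Remaining prodrug in the supernatant was monitored by TLC and LC-MS. t1/2 is the time to 50% hydrolysis.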

[8] = Octanol-water partition coefficient, log P of the compound at pH 7.4 at room temperature by UV spectrophotometric analysis; type: physicochemical
In short: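 Shake-flask method at room temperature: 1-octanol and phosphate buffer (pH 7.4) were pre-saturated by shaking for 24 h. Compound at 10^-4 M in equal volumes of both phases was shaken vigorously for 1 h, left to stand 15 min, then centrifuged 10 min at 10,000 rpm. UV absorbance of each phase was read at 280 nm against blanks, and P was taken as the octanol/water absorbance ratio.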

Serum = test: Stability of the compound in 80% human blood serum assessed as hydrolysis to 2-bromo-6-(1H-imidazol-1-yl)-7H-indeno[2,1-c]quinolin-7-one oxime at 1 mg after 24 hrs at 37 degC by LC-MS analysis; type: ADME, cell-free; design: scale not given: the % may be the effect or the level left; in short: as §3
[9] = Selectivity index, ratio CC50 for human U937 cells to MIC for Mycobacterium tuberculosis H37Rv ATCC 27294; type: functional, U-937
[10] = Cytotoxicity against human U937 cells assessed as cell viability at 5 ug/ml after 72 hrs by MTT assay; type: cell-based, U-937; conditions: read-out: Activity; in short: as §1

SMILES | viability at 72 h, 10 ug/ml [1] [%] | Activity [2] [%] | viability at 72 h, 20 ug/ml [3] [%] | viability at 72 h, 1.25 ug/ml [4] [%] | half-life [5] [h] | MIC [6] [µg/mL] | half-life [7] [h] | logD [8] | Activity (Serum) [%] | Selectivity Index [9] | viability at 72 h, 5 ug/ml [10] [%]
CC(=O)O/N=C1\c2ccccc2-c2c1c(-n1ccnc1)nc1ccc(Br)cc21 | 59 | 95 | 42 | 87 | 48 | < 0.2 | 84 | 1.1 | 94 | >71 | 78
CC(C)(C)OC(=O)NC(Cc1ccccc1)C(=O)O/N=C1\c2ccccc2-c2c1c(N1CCN(c3ccccn3)CC1)nc1ccc(Br)cc21 (configuration not stated) | 71 | 98 | 73 | 87 | 72 | 3.47 (≈ 4.73 µM) | 432 | 1.2 | 70 | >12 | 87
